Laboratory results from ChEMBL document CHEMBL1926532, “Bioactive myrsinol diterpenoids from the roots of Euphorbia prolifera” (J Nat Prod, 2011).

How the values were obtained:
SH-SY5Y [1] = assay: Neuroprotective activity against MPP+-induced human SH-SY5Y cell death assessed as cell viability at 30 uM pretreated for 2 hrs prior to MPP+ induction by MTT assay relative to control; format: functional; conditions: read-out: Activity
Outline: (§1)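 SH-SY5Y cells in DMEM with 10% FBS and penicillin/streptomycin at 37 °C, 5% CO2. Detached with 1 mM EGTA in PBS for 15 min, seeded at 1 × 10^4 cells/well, grown 24 h. Pretreated 2 h with compound (3, 10, 30 μM), then MPP+ medium. MTT (0.5 mg/mL final) added for 4 h; formazan read at 490 nm. Viability expressed against vehicle control (100). Triplicates, mean ± SEM, ANOVA/Student–Newman–Keuls.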

SH-SY5Y [2] = assay: Neuroprotective activity against MPP+-induced human SH-SY5Y cell death assessed as cell viability at 10 uM pretreated for 2 hrs prior to MPP+ induction by MTT assay relative to control; format: functional; conditions: read-out: Activity; outline: as §1
SH-SY5Y [3] = assay: Neuroprotective activity against MPP+-induced human SH-SY5Y cell death assessed as cell viability at 3 uM pretreated for 2 hrs prior to MPP+ induction by MTT assay relative to control; format: functional; conditions: read-out: Activity; outline: as §1
SH-SY5Y [4] = assay: Cytotoxicity against human SH-SY5Y cells assessed as cell viability at 3 to 30 uM by MTT assay; format: cell-based

| Compound | viability at 30 µM (SH-SY5Y [1]) | viability at 10 µM (SH-SY5Y [2]) | viability at 3 µM (SH-SY5Y [3]) | Activity (SH-SY5Y [4]) |
| --- | --- | --- | --- | --- |
| CCC(=O)O[C@@H]1[C@@H]2[C@@H](OC(C)=O)[C@@]34CO[C@@](C)([C@H](OC(=O)c5ccccc5)[C@@]2(OC(C)=O)C[C@@H]1C)[C@@H]3[C@@H](C(C)(C)OC(C)=O)C=CC4=O [EUPHORBIAPROLIFERIN D] | 88.6% | 71.3% | 68.7% | – |
| CCC(=O)O[C@@H]1[C@@H]2[C@@H](OC(C)=O)[C@@]34CO[C@@](C)([C@@H](OC(=O)c5ccccc5)[C@@]2(OC(C)=O)C[C@@]1(C)OC(C)=O)[C@@H]3[C@@H](C(C)(C)OC(C)=O)C=C[C@H]4OC(C)=O [EUPHORPROLITHERIN B] | 92.2% | 81.7% | 70.3% | – |
| CCC/C=C/C=C/C=C\CO[C@@H]1[C@@H](C)[C@]2(O)[C@@H]3C=C(C)C(=O)[C@H]3CC(CO)=C[C@H]2[C@@H]2C(C)(C)[C@]12OC(=O)C(C)C | 84.1% | 77.3% | 69.6% | – |
| C=C(C)[C@H]1C=C[C@@H](OC(C)=O)[C@@]23CO[C@@](C)([C@H](OC(C)=O)[C@@]4(OC(C)=O)C[C@H](C)[C@H](OC(=O)CC)[C@@H]4[C@H]2OC(C)=O)[C@H]13 [EUPHORBIAPROLIFERIN G] | 88.7% | 78.3% | 65.6% | – |
| C=C(C)[C@H]1C=C[C@@H](OC(=O)c2ccccc2)[C@@]23CO[C@@](C)([C@@H](OC(=O)c4ccccc4)[C@@]4(OC(C)=O)C[C@H](C)[C@H](OC(=O)CC)[C@@H]4[C@H]2OC(C)=O)[C@H]13 [EUPHORPROLITHERIN C] | 103% | 91.5% | 75.5% | Non-toxic |
| C=C(C)[C@H]1C=C[C@@H](OC(C)=O)[C@@]23CO[C@@](C)([C@H](OC(=O)c4ccccc4)[C@@]4(OC(C)=O)C[C@H](C)[C@H](OC(=O)CC)[C@@H]4[C@H]2OC(C)=O)[C@H]13 [EUPHORBIAPROLIFERIN F] | 93.5% | 87.1% | 74.5% | – |
| CCCC(=O)O[C@@H]1[C@@H]2[C@@H](OC(C)=O)[C@@]34CO[C@@](C)([C@@H](OC(=O)c5ccccc5)[C@@]2(OC(C)=O)C[C@@H]1C)[C@@H]3[C@@H]1[C@H](C[C@H]4OC(C)=O)C1(C)C [EUPHORBIAPROLIFERIN J] | 104% | 89.2% | 79.8% | Non-toxic |
| CCCC(=O)O[C@@H]1[C@@H]2[C@@H](OC(C)=O)[C@@]34CO[C@@](C)([C@@H](OC(=O)c5ccccc5)[C@@]2(OC(C)=O)C[C@@]1(C)OC(=O)c1ccccc1)[C@@H]3[C@@H](C(C)(C)OC(C)=O)C=C[C@H]4OC(C)=O (relative stereo) [EUPHORBIAPROLIFERIN B] | 109% | 93.2% | 74.8% | Non-toxic |
| CC(=O)O[C@@H]1[C@@H]2[C@@H](OC(C)=O)[C@@]34CO[C@@](C)([C@H](OC(=O)c5ccccc5)[C@@]2(O)C[C@@H]1C)[C@@H]3[C@@H]1[C@@H](C[C@]1(C)OC(C)=O)[C@@H](OC(=O)c1ccccc1)C4=O [EUPHORBIAPROLIFERIN E] | 82.1% | 76% | 67.1% | – |
| CCC(=O)O[C@@H]1[C@@H]2[C@@H](OC(C)=O)[C@@]34CO[C@@](C)([C@@H](OC(=O)C(C)C)[C@@]2(OC(C)=O)C[C@@]1(C)OC(=O)C(C)C)[C@@H]3[C@@H](C(C)(C)OC(C)=O)C=C[C@H]4OC(C)=O (relative stereo) [EUPHORBIAPROLIFERIN A] | 92.7% | 83.5% | 75.1% | – |
| CCC(=O)O[C@@H]1[C@@H]2[C@@H](OC(C)=O)[C@@]34CO[C@@](C)([C@@H](OC(=O)c5ccccc5)[C@@]2(OC(C)=O)C[C@@]1(C)OC(=O)C(C)C)[C@@H]3[C@@H](C(C)(C)OC(C)=O)C=C[C@H]4OC(C)=O [PROLIFERIN A] | 97.8% | 85.2% | 74.4% | Non-toxic |
| CCC(=O)O[C@@H]1[C@@H]2[C@@H](OC(C)=O)[C@@]34CO[C@@](C)([C@@H](OC(=O)c5ccccc5)[C@@]2(OC(C)=O)C[C@@H]1C)[C@@H]3[C@@H]1[C@H](C[C@H]4OC(C)=O)C1(C)C [EUPHORBIAPROLIFERIN I] | 101% | 88.9% | 84.8% | Non-toxic |
| Nc1nc2c(ncn2[C@@H]2O[C@H](CO)[C@@H](O)[C@H]2O)c(=O)[nH]1 [GUANOSINE] | 87.3% | 77.3% | 68.1% | – |
| CC(=O)O[C@@H]1[C@H]2[C@@H](OC(=O)C(C)C)[C@@H](C)C[C@]2(OC(C)=O)[C@@H](OC(C)=O)[C@]2(C)OC[C@]13C(=O)C=C[C@H](C(C)(C)OC(C)=O)[C@@H]23 [EUPHORBIAPROLIFERIN C] | 81.3% | 75.4% | 68.3% | – |
| C=C(C)[C@H]1C=C[C@@H](OC(=O)c2ccccc2)[C@@]23CO[C@@](C)([C@H](OC(=O)c4cccnc4)[C@@]4(OC(C)=O)C[C@H](C)[C@H](OC(=O)CC)[C@@H]4[C@@H]2OC(C)=O)[C@H]13 | 96.5% | 87.4% | 77.7% | Non-toxic |
| CCC(=O)O[C@@H]1[C@@H]2[C@@H](OC(C)=O)[C@@]34CO[C@@](C)([C@@H](OC(=O)c5ccccc5)[C@@]2(OC(C)=O)C[C@@]1(C)OC(=O)c1ccccc1)[C@@H]3[C@@H](C(C)(C)OC(C)=O)C=C[C@H]4OC(C)=O [PROLIFERIN B] | 112% | 95.4% | 82.1% | Non-toxic |
| C=C(C)[C@H]1C=C[C@@H](OC(=O)c2ccccc2)[C@@]23CO[C@@](C)([C@H](OC(C)=O)[C@@]4(OC(C)=O)C[C@H](C)[C@H](OC(=O)CC)[C@@H]4[C@@H]2OC(C)=O)[C@H]13 | 94.2% | 86.5% | 78.1% | – |
| CCC(=O)O[C@@H]1[C@@H]2[C@@H](OC(=O)c3ccccc3)[C@@]3(COC(C)=O)[C@@H]([C@@H]4[C@H](C[C@H]3OC(C)=O)C4(C)C)[C@](C)(OC(C)=O)C(=O)[C@@]2(O)C[C@@H]1C | 78.5% | 70.3% | 61.5% | – |
| CCC(=O)O[C@@H]1[C@@H]2[C@@H](OC(C)=O)[C@@]34CO[C@@](C)([C@@H](OC(=O)c5ccccc5)[C@@]2(OC(C)=O)C[C@@H]1C)[C@@H]3[C@@H](C(C)(C)OC(C)=O)C=C[C@H]4OC(C)=O [PROLIFERIN C] | 95.1% | 84.5% | 76.7% | Non-toxic |
| C=C(C)[C@H]1C=C[C@@H](OC(=O)c2ccccc2)[C@@]23CO[C@@](C)([C@H](OC(=O)c4ccccc4)[C@@]4(OC(C)=O)C[C@H](C)[C@H](OC(C)=O)[C@@H]4[C@H]2OC(C)=O)[C@H]13 [EUPHORBIAPROLIFERIN H] | 99.4% | 89.8% | 83.6% | Non-toxic |
